Test results reported in ChEMBL document CHEMBL4342502, “Synthesis and Antichlamydial Activity of Molecules Based on Dysregulators of Cylindrical Proteases” (J Med Chem, 2020).
Active and inactive are the calls of the source. No cut-off for these calls is given here.

Key:
[1] = Mutagenicity in Drosophila melanogaster somatic cells assessed as frequency of clone formation in HB crosses at 0.25 to 1 mM by SMART assay; format: ADME; conditions: 1000 µM
Summary of the method: (§1)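 Drosophila SMART wing-spot assay, ST and HB crosses. Third-instar larvae (72 ± 4 h) placed on hydrated instant mashed potato medium containing compound at 0.25, 0.5 or 1.0 mM final. Negative control: water with 1% Tween-80 and 3% ethanol. Statistics by Frei and Würgler two-sided U test, P≤0.05.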

Chlamydia trachomatis [2] = experiment: Anti-chlamydial activity against Chlamydia trachomatis Serovar LGV-L2 infected in Hep2 cells assessed as reduction in chlamydial infectivity by measuring decrease in inclusion forming units at 50 ug/ml treated at 8 hrs post-infection and 24 hrs later re-infecting fresh Hep2 cells monolayer with infected cells and measured at 24 hrs post re-infection by immunofluorescence staining based microscopy analysis; format: functional, organism-based
Summary of the method: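 HEp-2 cells in DMEM with 10% FBS, infected with C. trachomatis L2 at MOI 1. Compounds added 8 hpi in triplicate; DMSO stocks at 50 mg/mL. At 24 hpi lysates collected in sucrose storage medium, frozen at −80 °C, and used to infect fresh HEp-2 monolayers in 10-fold dilutions. After 24 h, stained with goat anti-MOMP and Alexa488 secondary. Inclusions counted in 15 fields at 20x; IFU = mean count per field corrected for dilution.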

[3] = (§2) Activation of recombinant human C-terminal 6xHis-tagged ClpP expressed in Escherichia coli assessed as induction of casein degradation at 0.1 to 1 uM using FITC-labelled casein as substrate pretreated with enzyme for 30 mins followed by substrate addition and measured every 3 mins for 3 hrs in absence of AAA+ chaperone by fluorescence based tecan-plate reader assay
Summary of the method: (§3)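 Recombinant C-terminal His6-tagged ClpP, expressed in a clpAPX-null E. coli strain and purified (mammalian ClpP without mitochondrial signal, codon-optimized). ClpP at 1 or 0.1 μM (E. coli), 1 μM (human, mouse) or 6 μM (chlamydial ClpP1 and ClpP2) preincubated with compound or DMSO, 30 min, 32 °C, in HEPES pH 7.6/KCl/MgCl2/DTT/glycerol buffer. 20 μM FITC-casein then added. Fluorescence (ex 490/em 525 nm) read every 3 min for 3 h. At least three runs on at least two protein preparations.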

[4] = as §2, with “mouse” for “human”; summary of the method: as §3
Chlamydia trachomatis [5] = experiment: as §2, with “Chlamydia trachomatis Serovar LGV-L2” for “human”, “6xhis-tagged ClpP1” for “6xHis-tagged ClpP”, “absence” for “absence of AAA+”; summary of the method: as §3
Chlamydia trachomatis [6] = experiment: as §2, with “Chlamydia trachomatis Serovar LGV-L2” for “human”, “6xhis-tagged ClpP1/ClpP2 dimer” for “6xHis-tagged ClpP”; summary of the method: as §3
Staphylococcus aureus [7] = experiment: Antibacterial activity against Staphylococcus aureus JE2 assessed as bacterial growth inhibition at 32 ug/ml measured after 16 hrs by broth microdilution method; format: functional, organism-based
Summary of the method: (§4)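 Broth microdilution in Mueller Hinton broth, triplicate. Direct colony suspension at 1.5 x 10^8 CFU/mL diluted to ~10^5 CFU/mL. Serial dilutions made from DMSO stocks at 1 mg/mL; vancomycin positive control, blank medium negative control. Incubated 16 h at optimum temperature. MIC is the lowest concentration without visible growth at 600 nm; mean of triplicate determinations.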

Staphylococcus aureus [8] = experiment: Antibacterial activity against methicillin-resistant Staphylococcus aureus ATCC 43300 assessed as bacterial growth inhibition at 32 ug/ml measured after 16 hrs by broth microdilution method; format: functional, organism-based
Escherichia coli [9] = experiment: Antibacterial activity against Escherichia coli ATCC 25922 assessed as bacterial growth inhibition at 32 ug/ml measured after 16 hrs by broth microdilution method; format: functional, organism-based
Escherichia coli [10] = experiment: Antibacterial activity against Escherichia coli K12 assessed as bacterial growth inhibition at 32 ug/ml measured after 16 hrs by broth microdilution method; format: functional, organism-based; conditions: K-12; summary of the method: as §4
Pseudomonas aeruginosa = experiment: Antibacterial activity against Pseudomonas aeruginosa ATCC 27853 assessed as bacterial growth inhibition at 32 ug/ml measured after 16 hrs by broth microdilution method; format: functional, organism-based
Klebsiella pneumoniae = experiment: Antibacterial activity against Klebsiella pneumoniae ATCC 700603 assessed as bacterial growth inhibition at 32 ug/ml measured after 16 hrs by broth microdilution method; format: functional, organism-based
Candida albicans = experiment: Antifungal activity against Candida albicans ATCC 90028 assessed as fungal growth inhibition at 32 ug/ml measured after 16 hrs by broth microdilution method; format: functional, organism-based
Staphylococcus aureus [11] = experiment: Antibacterial activity against Staphylococcus aureus JE2 assessed as bacterial death up to 256 ug/ml measured after 16 hrs by broth microdilution method; format: functional, organism-based; summary of the method: as §4
Escherichia coli [12] = experiment: Antibacterial activity against Escherichia coli K12 assessed as bacterial death up to 256 ug/ml measured after 16 hrs by broth microdilution method; format: functional, organism-based; conditions: K-12; summary of the method: as §4
HeLa 229 = experiment: Cytotoxicity against human HeLa 229 cells assessed as reduction in cell viability at 50 ug/ml after 24 hrs by CCK-8 assay; format: cell-based; conditions: hela 229, 24 h
Summary of the method: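 HeLa 229 and HaCaT cells in DMEM with 10% FBS and 1% penicillin/streptomycin, 37 °C, 5% CO2, seeded at 5000 cells/well. Next day treated with 50 μg/mL in triplicate, with matching DMSO controls. After 24 h, CCK-8 added for 2 h; corrected absorbance read at 450 nm.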

[13] = Half life in human liver microsomes at 1 ug/ml measured up to 60 mins by LC-MS/MS analysis; format: ADME, Microsome; conditions: microsomes, 1 h
Summary of the method: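 Human liver microsomes (1.0 mg/mL protein) in 100 mM phosphate pH 7.4 with 10 mM MgCl2 and 2 mM NADPH, preincubated 10 min at 37 °C. Reaction started with compound at 1 μg/mL. Sampled at 0, 5, 15, 20, 30, 45 and 60 min and quenched in methanol with internal standard. Controls: no NADPH (negative), testosterone (positive). Analysed by LC-MS/MS, triplicate.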

[14] = Drug metabolism in human liver microsomes assessed as amount of drug modified at 1 ug/ml […] in presence of NADPH by LC-MS/MS analysis; format: ADME, Microsome; conditions: read-out: Drug metabolism
[15] = Mutagenicity in Drosophila melanogaster somatic cells assessed as frequency of clone formation in ST crosses at 0.25 to 1 mM by SMART assay; format: ADME; conditions: 1000 µM; summary of the method: as §1
[16] = Toxicity in Drosophila melanogaster assessed as survival rate at 0.25 to 1 mM; conditions: 1000 µM
Summary of the method: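 Drosophila SMART assay using third-instar larvae (72 ± 4 h) from ST and HB crosses. Larvae exposed in hydrated instant mashed-potato medium at 0.25, 0.5 and 1.0 mM final. Vehicle control: water with 1% Tween-80 and 3% ethanol. Survival of treated groups compared statistically with the vehicle control.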

[17] = Stability of the compound in simulated gastric fluid at 50 uM and pH 1.2 at 37 degree C measured up to 120 mins by HPLC-ESI/MS analysis; conditions: simulated gi fluid, pH 1.2, 2 h

Structure (SMILES) | Activity [1] | inhibition (Chlamydia trachomatis [2]) | Activity [3] | Activity [4] | Activity (Chlamydia trachomatis [5]) | Activity (Chlamydia trachomatis [6]) | inhibition (Staphylococcus aureus [7]) | inhibition (Staphylococcus aureus [8]) | inhibition (Escherichia coli [9]) | inhibition (Escherichia coli [10]) | inhibition (Pseudomonas aeruginosa) | inhibition (Klebsiella pneumoniae) | inhibition (Candida albicans) | Activity (Staphylococcus aureus [11]) | Activity (Escherichia coli [12]) | Activity (HeLa 229) | t1/2 [13] [min] | metabolised at 10 min, 1 ug/ml [14] [%] | Activity [15] | Activity [16] | also measured
CC(C)(C(=O)N1CCN(Cc2ccc(Cl)cc2)CC1)S(=O)(=O)c1ccc(C(F)(F)F)cn1 | Non-Toxic | Active | Not Active | Not Active | inactive | inactive | inactive | inactive | inactive | inactive | inactive | inactive | inactive | inactive | inactive | Non-Toxic | < 2 | 90 | Non-Toxic | Non-Toxic | Stability [17]: Stable
CC(C)(C(=O)NCCCc1ccccc1)S(=O)(=O)c1ccc(C(F)(F)F)cc1 | Non-Toxic | Active | Active | Active | Active | Active | inactive | inactive | inactive | inactive | inactive | inactive | inactive | inactive | inactive | Toxic | 6.13 | 90 | Non-Toxic | Non-Toxic | Stability [17]: Stable
